Test results reported in the RNAGym collection of RNA variant scans (doi:10.1126/science.aae0568).
Fewer inactive variants are shown than the library holds.

B1: tRNA (parent)
chain: GUUCCGUUGGCGUAAUGGUAACGCGUCUCCCUCCUAAGGAGAAGACUGCGGGUUCGAGUCCCGUACGGAACG

Variants of: B1
Experiment: yeast fitness relative to wild type (ratio to wild type); higher = fitter; tRNA-Arg(CCU), competitive growth, 37 C, YPD
Procedure, shortened: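 Gene amplicons from the start population and from each of six end populations were read by 100-nucleotide paired-end sequencing. Those end populations came from pooled Saccharomyces cerevisiae strains carrying tRNA-Arg(CCU) gene variants at the native locus, competed in YPD at 37°C for 24 hours. Fitness relative to wild type was worked out from changes in genotype frequencies. Genotypes needed ≥ 100 starting reads, and estimates < 0.5 were set to 0.5.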
With GUUCCGUGGGCGUAAUGGUAACGCGACUCCCUCCUAAGGAGACGACUGUGGGUUGGAGUACCGUACGGAACG [U8G U26A A43C C49U C55G C60A] the yeast fitness was ≤ 0.5.
For GUUCCGUGGGCGUAAUGGUAACGCGUCUCCCUCCUAAGGAGAAGACUGCGGGUUAGAGUCCCGUAUGGAACG [U8G C55A C66U], the yeast fitness was ≤ 0.5.
In the case of GUUCCGUGGGCAUAAUGGUAACGCGUCUCCCACCUAAGGAGAAGACUGCCGCUUUGAGUCCCGUACGGAACG [U8G G12A U32A G50C G52C C55U], the yeast fitness is reported as ≤ 0.5.
For GUUCCGUGGGCGUAAUAGUAACGCGUCUCCCUCCUAAGGAGAAGACUGCGGGUUCGAGUCCCGUACGGACCG [U8G G17A A70C], the yeast fitness was ≤ 0.5.
In the case of GUUCCGUGGGCGUAAUGGUAACGCGUAUCCCUCCUAAGGAGAAGACUGCGGGUUCGAGUCACGUACAGAACG [U8G C27A C61A G67A], the yeast fitness is reported as ≤ 0.5.
For GUUCCGUGGGCGUAAUGGUAACGCGUCUCCCUCCUAAGGAGAAGACUGCGGGUUCGAGUCCGGUACGGAACG [U8G C62G], the yeast fitness was 0.533.
Variant GUUCCGUGGGCGUAAUGGUAACGCGUCUCCCUCCUAAGGAGAAGACUGCGGGUUCGAUUCCCGUGCAGAACG [U8G G58U A65G G67A] has a yeast fitness of 0.547.
GUUCCGUGGGCGUAAUGGUAACGCGUCUCCCUCCUAAGGAAAAGACUGCGGGUUCGAGUCCCGUACGGAACG [U8G G41A] gave a yeast fitness of 0.642.
Work on GUUCCGUGGGCGUAAUGGUAACGCGUCUCCCUCCUAAGGACAAGACUGCGGGUUCGAGUCCCGUACGGAACG [U8G G41C] yielded a yeast fitness of 0.657.
With GUUCCGUGGGCGUAAUGGUAACGCGUCUCCCUCGUAAGGAGAAGACUGCGGGUUAGAGUCCCGUAUGGAACG [U8G C34G C55A C66U] the yeast fitness was ≤ 0.5.
In the case of GUUCCGUGGGCAUAAUGGUAACGCGUCUCCCUCCUAAGGAGAAGACUGCCGCUUUGAGUCCUGUACGGACCG [U8G G12A G50C G52C C55U C62U A70C], the yeast fitness is reported as ≤ 0.5.
For GUUCCGUGGGCGUAAUAGUAACGCGUCUCCCUCCUAAGGAGAAGACUGCGGGUUCCAGUCCCGUACGGAACG [U8G G17A G56C], the yeast fitness was ≤ 0.5.
For GUUCCGUGGGCGUAAUGGUAACGCGUCACCCUCGUAAGCAGAAGACUGCGGGUUCGGGUCCCGUAUGGAACG [U8G U28A C34G G39C A57G C66U], the yeast fitness was ≤ 0.5.
For GUUCCGUGGCCGUAAUGGUGACGCGUCUCCCUCCUAAGGAGAAGACUGCGGGUUCGAGUCCCGUACGGAACG [U8G G10C A20G], the yeast fitness was ≤ 0.5.
In the case of GUUCCGUGGGCGUAAUGGUAACGCGUCUCCCUCCUAAGGAGAAGAAUGCGGGUUAGAGUCCCGUACGGAACG [U8G C46A C55A], the yeast fitness is reported as ≤ 0.5.
Work on GUUCCGUGGGCGUAAUGGUAACGCGUCUCCCUCCUAAGGAGAAGACUGCGGAUUCGAGUCCCGUACCGAACG [U8G G52A G67C] yielded a yeast fitness of 0.521.
For GUUCCGUGGGCGUAAUGGUAAUGCGUCUCCCUCCUAAGGAGAAGACUGCGGGUUCGAGUCCAGUACGGAACG [U8G C22U C62A], the yeast fitness was 0.559.
GUUCCGUGGGUGUAACGGUAACGCGUCUCCCUCCUAAGGAGUAGACUGCGGGUUCGAGUCCCGUACGGAACG [U8G C11U U16C A42U] showed a yeast fitness of 0.749.
In the case of GUUCCGUGGGCGUAAUGGUAACGCGUCUCCGUCCUAAGGACAAGACUGCCGGUUCGAGUUCCGUACGGCACG [U8G C31G G41C G50C C60U A69C], the yeast fitness is reported as ≤ 0.5.
For GUUCCGUGGGCGUAAUGGUAACGCGUCUCCCUCCUAAGGAGAAGACUGCGGGUUUGAGUCCCGUACGGAACG [U8G C55U], the yeast fitness was 0.569.
In the case of GUUCCGUGGGCGUAAUAGUAACGCGUCUCCCUCCUAAGGAGAAGACUCCGGGUUCGAGUCCCGUACGGAACG [U8G G17A G48C], the yeast fitness is reported as ≤ 0.5.
In the case of GUUCCGUGGCCGUAAUGGUGACGCGUCUCCCUCCUAAGGAGAAGACUGCGGGUUCGAGCCCCGUACAGAACG [U8G G10C A20G U59C G67A], the yeast fitness is reported as ≤ 0.5.
Work on GUUCCGUGGGCAUAAUGGUAACGCGUCUCCCUCCUACGGAGAUGACUGCGGGUUCGAGUCCCGUAAGGACCG [U8G G12A A37C A43U C66A A70C] yielded a yeast fitness of 0.597.
In the case of GUUCCGUGGCCGGAAUGGUAACGCGUCUCCCUCCUAAGGAGAAGACUGCGGGUUGGAGACCCGUACGGAACG [U8G G10C U13G C55G U59A], the yeast fitness is reported as ≤ 0.5.
In the case of GUUCCGUGGGCGUAAUGGUAACGCGUAUCCCUCCUAAGGAGAAGACUGCGGGUUCGAGUCACGUACGGAACG [U8G C27A C61A], the yeast fitness is reported as ≤ 0.5.
GUUCCGUGGGCGUAAUGGUAACGGGUCUCCCUGCUUAGGAGAAGACUGGGGGUUCGAGUCCGGUAGGGCACG [U8G C24G C33G A36U C49G C62G C66G A69C] gave a yeast fitness of 0.602.
In the case of GUUCCGUGGGCGUAAUGGUAACGCGACUCCUUCCUAAGGAGAAGACUGCGGGUUCGAGUCCCGUACGGAACG [U8G U26A C31U], the yeast fitness is reported as 0.52.
For GUUCCGUGGGCGUAAUAGUCAGGCGUCUGCCUCGUAAGGAGAAGACUGCGGGUUCGAGUCCCGUACGAAACG [U8G G17A A20C C22G C29G C34G G68A], the yeast fitness was 0.606.
With GUUCCGUGGGCGUAAUGGUAAGGCGUCUCCCUCCUAAGGAGAAGACUACGGGUUCGAGUACCGCACGGCACG [U8G C22G G48A C60A U64C A69C] the yeast fitness was 0.561.
For GUUCCGUGGGCGUAAUAGUAACGGGUCUCCCUCCUAAGGAGAAGACUGCGGGUUCGACUCCCGUACGGAACG [U8G G17A C24G G58C], the yeast fitness was ≤ 0.5.
In the case of GUUCCGUGGGCGUAAUGGUAACGCGUCUCCCUGCUAAGGAGAAGACUGCGGGUACGAGACCCGUACAGAACG [U8G C33G U54A U59A G67A], the yeast fitness is reported as ≤ 0.5.
In the case of GUUCCGUGGGCGUAAUGGUAACGCGUCUCCCUCCUAAGGAGAAGACUGCGAGUUCGAGUCCCGUACGGAACG [U8G G51A], the yeast fitness is reported as ≤ 0.5.
For GUUCCGUGGGCGUAAUGGUAACGCGUCUCCCUCCUAAGGAGAAGACUGCGGGUUCGAGUGACGUACGGAACG [U8G C60G C61A], the yeast fitness was 0.597.
In the case of GUUCCGUGGGCGUAAUGGUAACGCGUCUCCCUCGUAAGGAGAAGACUGCGGGUUCGAGUCCCGUACGGAACG [U8G C34G], the yeast fitness is reported as ≤ 0.5.
With GUUCCGUGGGCGUAAUGGUAACGCGUCUCCCUCCAAAGGAGAAGACUGCGGGUUCGAGUCCCGUACGGAACG [U8G U35A] the yeast fitness was ≤ 0.5.
Work on GUUCCGUGGGCGUAAUGGUAACGCGACUCCCUCCUAAGGAGAAGACUGCGGAUUCGAGUCCCGUACGGAACG [U8G U26A G52A] yielded a yeast fitness of 0.59.
With GUUCCGUGGGCGAAAUGGUAACGCGUCUCCCUCCUAAGGAGAGGACUGCGGGAUCGAGUCCCGUACGAAACG [U8G U13A A43G U53A G68A] the yeast fitness was ≤ 0.5.
With GUUCCGUGGGCAGAAUGGUAAGGGGUCUCCCUCCUGCGGAGAAGACUGCGGGUUCGUGUCCCGUACGCAACG [U8G G12A U13G C22G C24G A36G A37C A57U G68C] the yeast fitness was 0.589.
